The sample as a whole holds a higher share of hits than the screen did.
A1 apoptosis 2 = A1 inhibitors via caspase activation, primary screen, cell-based, luminescence, HTS, two replicates; MEF A1-2A-BIM cells, caspase-Glo luminescence, 3 h; percent of clofoctol response, DMSO zero; caspase activation, % (concentration not given with the values); 24,000 tested, under 10 active; in the data active means caspase activation above about 5.9%
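Material: mouse embryonic fibroblasts co-expressing A1 and BIM (A1-2A-BIM), primed for A1 dependence / Quantity: 2500 cells/well / Buffer or medium: RPMI-1640 growth medium with 10% FBS / Doses: 50 nL compound per well, pinned / Schedule: 3 h compound exposure at 37 °C / Signal: Caspase-Glo luminescence (DEVD substrate) / Measure: Caspase-3/7 activation, seen as rise in luminescence signal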
T cruzi intra = inhibitors of intracellular Trypanosoma cruzi, primary screen, cell-based, plate reader, single point, set 2. intracellular Trypanosoma cruzi in host cells. activity score (inhibition), % at 5.01 µM. hit rate 4.9% among 22,000; in the data active means activity score above about 55%;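 further: parasites and compound incubated about four days before reading; 0% = median of neutral control wells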
INS-1E rescue = protection of INS-1E cells from cytokine death, primary screen, ATP luminescence, single point; INS-1E cytokine-induced death, 48 h; normalised: neutral wells 0, positive control 100; protection from cytokine-induced ATP loss, % at 10 µM; hit rate 0.1% among 20,000;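 active means mean replicate protection from cytokine-induced ATP loss at least 50% and at least 75% of replicates each reaching 50%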
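Assay system – rat INS-1E insulinoma cell line · Quantity – 8000 cells per well · Buffer or medium – RPMI without phenol red, 5% FBS · Schedule – 48 h co-treatment, 10 min post-lysis read · Technique – luminescent ATP assay (CellTiter-Glo)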
An asterisk follows results filed as active; ? = inconclusive; / = not tested or not shown.

SMILES	A1 apoptosis 2	T cruzi intra	INS-1E rescue
CCCNc1ncnc2ccccc12	0	/	/
C[C@@H]1CN([C@@H](C)CO)C(=O)c2cccc(NC(=O)Nc3ccc4c(c3)OCO4)c2O[C@@H]1CN(C)Cc1ccc(C(=O)Nc2ccccc2N)cc1	0	54	22
C[C@H]1CN([C@@H](C)CO)C(=O)Cc2cc(NC(=O)Cc3ccccc3)ccc2O[C@@H]1CN(C)Cc1ccc(-c2ccccc2)cc1	/	64*	-19
C[C@@H]1CN([C@@H](C)CO)C(=O)Cc2cc(NC(=O)Nc3ccccc3)ccc2O[C@@H]1CN(C)Cc1ccc(Oc2ccccc2)cc1	/	81*	-74
C[C@@H]1CN([C@H](C)CO)C(=O)c2cccc(NC(=O)c3ccncc3)c2O[C@@H]1CN(C)Cc1ccc(Oc2ccccc2)cc1	-1	81*	-16
CC(=O)Nc1ccc(C(=O)Nc2ccccc2[N+](=O)[O-])cc1	-2	/	/
O=C(CCCCCCC(=O)Nc1ccccc1O)N/N=C/c1ccc(O)cc1	0	-10	-13
Cc1ccc(S(=O)(=O)Nc2ccc3c(c2)CC(=O)N([C@H](C)CO)C[C@@H](C)[C@H](CN(C)Cc2ccc(-c4ccccc4)cc2)O3)cc1	1	54	-16
C=C(C)[C@@H]1CC=C(/C=N/NC(=O)CCCCCCC(=O)OC)CC1	0	8	-5
C[C@H](CO)N1C[C@H](C)[C@H](CN(C)Cc2ccc(Cl)c(Cl)c2)Oc2ccc(NC(=O)Nc3cccc4ccccc34)cc2CC1=O	2	68*	-5
C[C@@H]1CN([C@H](C)CO)C(=O)Cc2cc(NC(=O)Nc3ccc4c(c3)OCO4)ccc2O[C@@H]1CN(C)Cc1ccc(Oc2ccccc2)cc1	/	73*	-37
C#CCOc1ccc(/C=N/NC(=O)c2cccc(C(=O)NO)c2)cc1	-8	-4	-7
O=C(CCCCCCC(=O)Nc1ccccc1O)N/N=C/c1ccc(O)c2ccccc12	1	-3	-1
C[C@@H]1CN([C@@H](C)CO)C(=O)c2cccc(NC(=O)Nc3ccc(C(F)(F)F)cc3)c2O[C@@H]1CN(C)Cc1ccc(C(=O)Nc2ccccc2N)cc1	/	78*	-16
C[C@@H]1CN([C@H](C)CO)C(=O)Cc2cc(NS(=O)(=O)c3ccc(Cl)cc3)ccc2O[C@@H]1CN(C)Cc1ccc(C(F)(F)F)cc1	0	54	-19
COC(=O)[C@]1(Cc2ccccc2)N=C(c2ccc(OCCCO)cc2)O[C@@H]1c1ccccc1N=[N+]=[N-]	0	/	/
O=C(O)CCCCCC(=O)N/N=C/c1cccnc1Br	1	-10	3
C[C@H]1CN([C@@H](C)CO)C(=O)c2cccc(NC(=O)c3ccncc3)c2O[C@H]1CN(C)C(=O)Nc1ccc(C(F)(F)F)cc1	1	86*	8
COc1ccc(NC(=O)Nc2cccc3c2O[C@@H](CN(C)Cc2ccc(C(F)(F)F)cc2)[C@H](C)CN([C@H](C)CO)C3=O)cc1	/	5	-6
COc1ccc(NC(=O)Nc2cccc3c2O[C@@H](CN(C)Cc2ccc(C(=O)Nc4ccccc4N)cc2)[C@@H](C)CN([C@H](C)CO)C3=O)cc1	-1	/	/
C[C@H](CO)N1C[C@H](C)[C@H](CN(C)S(=O)(=O)c2cccc(F)c2)Oc2ncc(-c3cc4ccccc4o3)cc2C1=O	-1	64*	-22
Cc1noc(C)c1S(=O)(=O)Nc1ccc2c(c1)C(=O)N([C@H](C)CO)C[C@@H](C)[C@H](CN(C)C(=O)Nc1ccc(C(F)(F)F)cc1)OCCCC[C@@H](C)O2	-1	/	/
C[C@@H]1CN([C@H](C)CO)C(=O)c2cccc(NC(=O)c3ccc(-c4nccs4)cc3)c2O[C@@H]1CN(C)Cc1ccc(Oc2ccccc2)cc1	/	42	-52
COC(=O)CCCCCCC(=O)N/N=C/c1ccc(OC)cc1	0	-2	13
C[C@H]1CN([C@@H](C)CO)C(=O)Cc2cc(N(C)C)ccc2O[C@@H]1CN(C)Cc1ccc2c(c1)OCO2	/	64*	-5
C[C@H](CO)N1C[C@H](C)[C@H](CN(C)S(C)(=O)=O)Oc2ncc(-c3cc4ccccc4o3)cc2C1=O	/	14	/
COc1ccc(NC(=O)Nc2ccc3c(c2)CC(=O)N([C@H](C)CO)C[C@@H](C)[C@H](CN(C)Cc2ccc(C(F)(F)F)cc2)O3)cc1	0	?	-43
C[C@H](CO)N1C[C@H](C)[C@@H](CN(C)CC2CCCCC2)Oc2c(NC(=O)Nc3ccc(C(F)(F)F)cc3)cccc2C1=O	0	69*	-71

From PubChem
